Results taken from article PMC8324087 (Angewandte Chemie (International ed. in English), 2021).
Where two headings read alike, the source gives them in different places. One block for each compound: values may come before it.

How the values were obtained:
FGFR2 [1] = target: T1, FGFR2 (Homo sapiens, UniProt P21802); assay: Immunoblot analysis of FGFR2 degradation in KATO III cells; format: cell-based
In short: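 FGFR2-amplified KATO III cells exposed to test compound at 1 µM for 24h, across a concentration series for 6h, over a time course, or for 4h beside a negative-control analogue. For rescue, cells were pretreated 2h with BGJ398, a VHL ligand, bortezomib or MLN4924, then given test compound for 4h. Full-length FGFR2 was detected by immunoblot.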
Target sequence in this assay (P21802 430-767 limits assumed): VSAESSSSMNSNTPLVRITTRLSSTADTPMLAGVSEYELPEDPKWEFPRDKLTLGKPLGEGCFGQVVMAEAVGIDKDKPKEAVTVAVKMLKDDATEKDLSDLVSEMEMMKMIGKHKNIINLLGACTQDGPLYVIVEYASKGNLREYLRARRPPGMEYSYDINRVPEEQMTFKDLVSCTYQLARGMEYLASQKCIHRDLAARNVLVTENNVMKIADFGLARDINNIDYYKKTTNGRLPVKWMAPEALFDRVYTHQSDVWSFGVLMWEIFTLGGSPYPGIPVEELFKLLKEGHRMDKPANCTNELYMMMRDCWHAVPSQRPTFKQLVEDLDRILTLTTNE

FGFR2 [2] = target: T1, FGFR2; assay: Z'-LYTE kinase assay; format: biochemical
Target sequence in this assay (P21802 22-821): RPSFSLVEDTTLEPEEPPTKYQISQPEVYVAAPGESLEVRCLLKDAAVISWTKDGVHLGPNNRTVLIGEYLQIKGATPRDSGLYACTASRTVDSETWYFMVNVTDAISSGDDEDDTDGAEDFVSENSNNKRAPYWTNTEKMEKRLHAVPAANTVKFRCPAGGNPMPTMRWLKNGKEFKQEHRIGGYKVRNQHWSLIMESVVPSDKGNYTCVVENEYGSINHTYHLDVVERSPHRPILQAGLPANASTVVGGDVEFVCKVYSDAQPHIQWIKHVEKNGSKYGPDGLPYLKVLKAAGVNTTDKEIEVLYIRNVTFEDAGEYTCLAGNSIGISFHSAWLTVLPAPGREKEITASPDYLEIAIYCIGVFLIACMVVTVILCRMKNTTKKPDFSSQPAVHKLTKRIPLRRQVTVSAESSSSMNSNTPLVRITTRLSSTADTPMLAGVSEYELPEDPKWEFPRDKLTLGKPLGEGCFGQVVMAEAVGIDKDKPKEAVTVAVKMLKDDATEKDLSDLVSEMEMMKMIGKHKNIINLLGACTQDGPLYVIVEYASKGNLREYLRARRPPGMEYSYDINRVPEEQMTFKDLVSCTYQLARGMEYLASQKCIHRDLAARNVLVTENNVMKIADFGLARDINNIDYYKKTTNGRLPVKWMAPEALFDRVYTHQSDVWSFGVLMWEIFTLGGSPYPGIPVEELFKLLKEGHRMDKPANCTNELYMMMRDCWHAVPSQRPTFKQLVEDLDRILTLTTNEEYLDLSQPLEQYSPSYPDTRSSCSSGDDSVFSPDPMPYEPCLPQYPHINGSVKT

[3] = Pharmacokinetics study in mice; format: in vivo
In short: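 Mice received a single dose of test compound by intravenous injection (1 mg/kg), intraperitoneal injection (3 mg/kg) or oral administration (10 mg/kg) for pharmacokinetic profiling.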

Kelly cells = assay: Quantitative mass spectrometry-based proteomics in Kelly cells; format: cell-based; details: 5h treatment, 1 µM
In short: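 Kelly cells, which express both FGFR1 and FGFR2, given test compound at 1 µM for 5h. Quantitative mass spectrometry-based proteomics gave relative abundance of proteins across the proteome.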

FGFR2-PHGDH fusion = FGFR2-PHGDH fusion (Homo sapiens, UniProt O43175+P21802); assay: Immunoblot analysis of FGFR2-PHGDH fusion in CCLP-1-FP cells; format: cell-based; details: 100 nM and 1 µM, 24h
In short: (§1)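 Immunoblot for FGFR2 fusion protein after 24 h exposure to test compound. FGFR2-PHGDH fusion is ectopically expressed in CCLP-1 cells (CCLP-1-FP); FGFR2-OPTN is endogenous in ICC13–7 cells. Both fusions carry nearly the full FGFR2 coding sequence (extracellular, transmembrane and kinase domains) fused in-frame to dimerization-domain partners.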

[4] = test system: phosphorylation of FRS2 or ERK; assay: Immunoblot of downstream FGFR2 signaling; format: cell-based; details: CCLP1-FP cells, 50 nM, 4 or 8 hours
In short: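 CCLP1 cells ectopically expressing the FGFR2-PHGDH fusion were exposed to test compound at 50 nM for 4 or 8 hours. Lysates were immunoblotted for the fusion protein and for signaling markers.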

CCLP-FP cells = assay: CellTiter-Glo anti-proliferation, CCLP-FP cells; format: cell-based; details: read-out: anti-proliferative IC50, engineered FGFR2 fusion CCLP-FP cells, 3d
In short: (§2)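 Cell viability read by CellTiter-Glo after test compound exposure: 3d for CCLP-FP (CCLP-1 with ectopic FGFR2-PHGDH fusion) and CCLP1 (FGFR1 overexpression), 10d for ICC13–7 (endogenous FGFR2-OPTN fusion); anti-proliferative IC50 derived; mean ± SEM, n = 3.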

FGFR2-OPTN fusion = FGFR2-OPTN fusion (Homo sapiens, UniProt P21802+Q96CV9); assay: Immunoblot analysis of FGFR2-OPTN fusion in ICC13–7 cells; format: cell-based; details: 100 nM and 1 µM, 24h
In short: as §1

FGFR2-PHGDH = FGFR2-PHGDH (Homo sapiens, UniProt O43175+P21802); assay: In vivo pharmacodynamics, CCLP1-FGFR2-PHGDH xenograft model; parameters: species or system mice; details: 20 or 40 mg/kg, IP QD for 6d; tumors isolated 4h after last dose
In short: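 Mice bearing CCLP1-FGFR2-PHGDH xenografts began dosing once tumours reached ~200 mm3. Test compound was given at 20 or 40 mg/kg IP once daily for 6 d to assess in vivo degradation and signaling.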

FGFR4 = FGFR4 (Homo sapiens, UniProt P22455); assay: Immunoblot analysis of FGFR4 in JHH7 cells; format: cell-based; details: 16h
CCLP1 cells = assay: CellTiter-Glo anti-proliferation, CCLP1 cells; format: cell-based; details: read-out: anti-proliferative IC50, FGFR1 overexpressing CCLP1 cells, 3d
In short: as §2

FGFR1 = FGFR1 (Homo sapiens, UniProt P11362); assay: Immunoblot analysis of FGFR1 degradation in CCLP1 cells; format: cell-based
FGFR3 = FGFR3 (Homo sapiens, UniProt P22607); assay: Immunoblot analysis of FGFR3 in JHH7 cells; format: cell-based; details: 16h
all FGFR isoforms = assay: Biochemical inhibition of FGFR isoforms; details: Table S1
In short: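 FGFR isoform IC50s measured by Z'-LYTE kinase assay, run as an outsourced service.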

ICC13–7 cells = assay: CellTiter-Glo anti-proliferation, ICC13–7 cells; format: cell-based; details: read-out: anti-proliferative IC50, FGFR2 fusion-positive ICC13–7 cells, 10d
In short: as §2

[5] = read-out: FGFR2 IC50, BGJ398-VHL based degraders

FGFR2-PHGDH, sequence (P21802 458-767 limits assumed, one chain of several): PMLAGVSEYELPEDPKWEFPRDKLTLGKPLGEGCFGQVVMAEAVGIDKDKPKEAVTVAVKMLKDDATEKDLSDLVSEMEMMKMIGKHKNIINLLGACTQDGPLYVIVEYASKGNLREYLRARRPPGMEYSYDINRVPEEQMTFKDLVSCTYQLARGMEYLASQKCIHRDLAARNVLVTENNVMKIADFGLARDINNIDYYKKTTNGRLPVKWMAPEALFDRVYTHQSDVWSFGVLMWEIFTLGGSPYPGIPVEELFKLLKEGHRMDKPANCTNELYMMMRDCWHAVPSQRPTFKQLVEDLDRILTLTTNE
FGFR1, sequence (P11362 22-822): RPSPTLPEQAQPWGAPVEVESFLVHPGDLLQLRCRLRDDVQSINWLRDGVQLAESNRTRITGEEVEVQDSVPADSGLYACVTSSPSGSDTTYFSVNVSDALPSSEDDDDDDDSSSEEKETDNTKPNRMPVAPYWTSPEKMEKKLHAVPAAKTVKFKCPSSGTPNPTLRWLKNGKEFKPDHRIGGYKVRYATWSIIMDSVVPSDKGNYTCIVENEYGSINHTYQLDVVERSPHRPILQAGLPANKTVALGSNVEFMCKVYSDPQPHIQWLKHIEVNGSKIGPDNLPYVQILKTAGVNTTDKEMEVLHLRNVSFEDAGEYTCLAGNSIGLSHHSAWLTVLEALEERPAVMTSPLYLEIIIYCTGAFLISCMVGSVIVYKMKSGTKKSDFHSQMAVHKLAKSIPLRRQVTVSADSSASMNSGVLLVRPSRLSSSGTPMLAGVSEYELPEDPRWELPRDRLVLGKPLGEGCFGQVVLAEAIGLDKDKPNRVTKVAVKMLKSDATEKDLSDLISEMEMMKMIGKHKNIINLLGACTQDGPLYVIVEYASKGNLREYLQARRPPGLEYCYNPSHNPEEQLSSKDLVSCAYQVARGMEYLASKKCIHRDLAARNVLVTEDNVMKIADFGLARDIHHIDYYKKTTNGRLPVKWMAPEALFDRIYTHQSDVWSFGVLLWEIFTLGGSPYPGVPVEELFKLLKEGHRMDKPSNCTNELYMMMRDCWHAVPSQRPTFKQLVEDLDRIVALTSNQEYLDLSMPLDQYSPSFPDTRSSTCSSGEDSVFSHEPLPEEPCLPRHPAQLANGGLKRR
FGFR2-OPTN fusion, sequence (P21802 431-767 limits assumed, one chain of several): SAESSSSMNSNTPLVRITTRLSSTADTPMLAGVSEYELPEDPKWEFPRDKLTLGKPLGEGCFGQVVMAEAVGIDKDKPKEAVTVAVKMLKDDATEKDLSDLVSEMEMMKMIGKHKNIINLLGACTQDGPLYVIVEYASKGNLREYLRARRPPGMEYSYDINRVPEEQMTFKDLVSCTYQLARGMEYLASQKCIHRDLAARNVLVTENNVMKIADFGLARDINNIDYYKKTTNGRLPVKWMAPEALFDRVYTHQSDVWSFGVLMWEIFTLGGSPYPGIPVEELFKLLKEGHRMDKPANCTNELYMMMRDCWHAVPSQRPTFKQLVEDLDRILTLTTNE
FGFR2-PHGDH fusion, sequence (P21802 431-767 limits assumed, one chain of several): as above
FGFR3, sequence (P22607 23-806): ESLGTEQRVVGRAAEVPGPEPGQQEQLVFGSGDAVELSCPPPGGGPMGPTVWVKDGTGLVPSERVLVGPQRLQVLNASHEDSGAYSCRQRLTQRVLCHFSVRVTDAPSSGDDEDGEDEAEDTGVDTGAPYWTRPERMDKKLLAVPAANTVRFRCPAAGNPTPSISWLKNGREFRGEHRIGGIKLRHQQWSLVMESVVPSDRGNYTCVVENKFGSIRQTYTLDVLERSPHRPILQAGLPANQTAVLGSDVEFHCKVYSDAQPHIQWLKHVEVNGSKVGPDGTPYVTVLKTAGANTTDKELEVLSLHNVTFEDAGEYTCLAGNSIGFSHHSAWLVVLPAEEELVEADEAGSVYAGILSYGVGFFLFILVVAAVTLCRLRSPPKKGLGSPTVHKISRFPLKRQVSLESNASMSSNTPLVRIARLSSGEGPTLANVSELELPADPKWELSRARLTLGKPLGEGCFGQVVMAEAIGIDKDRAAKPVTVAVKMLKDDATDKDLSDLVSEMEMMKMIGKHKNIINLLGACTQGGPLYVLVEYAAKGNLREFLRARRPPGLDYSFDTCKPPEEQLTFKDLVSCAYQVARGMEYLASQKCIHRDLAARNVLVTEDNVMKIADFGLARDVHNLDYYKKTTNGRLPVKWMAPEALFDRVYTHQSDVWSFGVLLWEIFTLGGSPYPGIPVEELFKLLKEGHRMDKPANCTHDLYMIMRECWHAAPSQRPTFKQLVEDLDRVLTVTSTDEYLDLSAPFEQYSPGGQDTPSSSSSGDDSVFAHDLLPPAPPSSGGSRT
FGFR4, sequence (P22455 22-802): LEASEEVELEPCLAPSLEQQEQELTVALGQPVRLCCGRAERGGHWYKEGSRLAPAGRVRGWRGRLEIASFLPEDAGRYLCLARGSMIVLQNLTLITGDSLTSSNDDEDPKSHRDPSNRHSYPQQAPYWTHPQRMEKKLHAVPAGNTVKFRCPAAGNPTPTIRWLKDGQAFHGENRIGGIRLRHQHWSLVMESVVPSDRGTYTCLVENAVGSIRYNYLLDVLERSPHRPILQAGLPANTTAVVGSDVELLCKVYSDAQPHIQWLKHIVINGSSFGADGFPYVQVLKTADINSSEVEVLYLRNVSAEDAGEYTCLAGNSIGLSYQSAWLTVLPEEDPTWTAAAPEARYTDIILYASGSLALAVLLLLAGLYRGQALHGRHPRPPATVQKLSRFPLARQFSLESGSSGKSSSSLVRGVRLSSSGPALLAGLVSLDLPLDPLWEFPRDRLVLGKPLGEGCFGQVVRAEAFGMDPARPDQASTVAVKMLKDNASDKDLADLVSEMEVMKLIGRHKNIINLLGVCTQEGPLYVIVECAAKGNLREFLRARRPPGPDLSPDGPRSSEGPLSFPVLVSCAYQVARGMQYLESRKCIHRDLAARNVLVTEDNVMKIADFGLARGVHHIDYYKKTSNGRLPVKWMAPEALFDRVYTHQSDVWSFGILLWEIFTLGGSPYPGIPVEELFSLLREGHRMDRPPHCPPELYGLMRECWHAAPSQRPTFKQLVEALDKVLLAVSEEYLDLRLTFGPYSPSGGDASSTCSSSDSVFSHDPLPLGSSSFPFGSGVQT

Structure (SMILES): COc1cc(OC)c(Cl)c(NC(=O)N(C)c2cc(Nc3ccc(N4CCN(CC(=O)NCCCCCOc5cccc6c5C(=O)N(C5CCC(=O)NC5=O)C6=O)CC4)cc3)ncn2)c1Cl (stereo not drawn) [DGY-09-073]
IC50 (FGFR2 [2]; read-out: FGFR2 IC50, BGJ398-IMiDs based degraders): 33 nM

Structure (SMILES): COc1cc(OC)c(Cl)c(NC(=O)N(C)c2cc(Nc3ccc(N4CCN(CC(=O)N[C@H](C(=O)N5C[C@H](O)C[C@H]5C(=O)N[C@@H](C)c5ccc(-c6scnc6C)cc5)C(C)(C)C)CC4)cc3)ncn2)c1Cl [DGY-09-192]
AUClast ([3]; ip 3 mg/kg): 7.33 µM·h
CL ([3]; ip 3 mg/kg): 6.84 mL/min/kg
Cmax ([3]; ip 3 mg/kg): 1490 nM
T1/2 ([3]; ip 3 mg/kg): 4.25 h
Tmax ([3]; ip 3 mg/kg): 1.33 h
AUClast ([3]; iv 1 mg/kg): 2.94 µM·h
CL ([3]; iv 1 mg/kg): 5.58 mL/min/kg
Cmax ([3]; iv 1 mg/kg): 1600 nM
T1/2 ([3]; iv 1 mg/kg): 5.45 h
Tmax ([3]; iv 1 mg/kg): 0.08 h
Vss ([3]; iv 1 mg/kg): 1.41 L/kg
oral bioavailability ([3]; oral 10 mg/kg): negligible
AUClast ([3]; po 10 mg/kg): 0.07 µM·h
CL ([3]; po 10 mg/kg): 1550.77 mL/min/kg
Cmax ([3]; po 10 mg/kg): 10 nM
Fpo ([3]; po 10 mg/kg): 0.2
T1/2 ([3]; po 10 mg/kg): 5.10 h
Tmax ([3]; po 10 mg/kg): 1.67 h
clearance ([3]; via IV and IP administration): low clearance
half-life (T1/2) ([3]; via IV and IP administration): 5 h
Proteome-wide degradation selectivity (Kelly cells): high selectivity for FGFR1 and FGFR2 with PDE6D as an off-target
Degradation of FGFR2-PHGDH fusion protein (FGFR2-PHGDH fusion): dose-dependent degradation
Suppression of downstream FGFR2 signaling (phosphorylation of FRS2 or ERK) [4]: durably suppressed
IC50 (CCLP-FP cells): 8 nM
Concentration at which hook effect is observed (FGFR2 [1]; 6h dose titration): above 5 µM
Dmax of FGFR2 degradation (FGFR2 [1]; 6h treatment): 74%
Degradation of full length FGFR2 protein (FGFR2 [1]; 24h treatment at 1 µM): most potent degradation
Time to significant FGFR2 degradation (FGFR2 [1]; time course): ≤ 4 h
Degradation of FGFR2-OPTN fusion protein (FGFR2-OPTN fusion): dose-dependent degradation
FGFR2-PHGDH protein levels in tumor (FGFR2-PHGDH): reduction
phosphorylation of downstream markers FRS2 and ERK1/2 in tumor (FGFR2-PHGDH): reduction
IC50 (FGFR2 [2]; [5]): 34 nM
Effect on FGFR4 protein levels (FGFR4): minimal effects
IC50 (CCLP1 cells): 17 nM
Dmax of FGFR1 degradation (FGFR1; 16h): 85%
DC50 (FGFR1; read-out: DC50 of FGFR1 degradation, 16h): 4.35 nM
Effect on FGFR3 protein levels (FGFR3): minimal effects
Inhibition of FGFR isoforms (all FGFR isoforms): equally potent inhibitor for all FGFR isoforms
IC50 (ICC13–7 cells): 40 nM

Structure (SMILES): COc1cc(OC)c(Cl)c(NC(=O)N(C)c2cc(Nc3ccc(N4CCN(CC(=O)NCCCCCSC(C)(C)C(NC(C)=O)C(=O)N5CC(O)CC5C(=O)NC(C)c5ccc(-c6scnc6C)cc5)CC4)cc3)ncn2)c1Cl (stereo not drawn) [DGY-11-122]
IC50 (FGFR2 [2]; [5]): 43 nM

Structure (SMILES): COc1cc(OC)c(Cl)c(NC(=O)N(C)c2cc(Nc3ccc(N4CCN(CC(=O)NCCCCCOc5cc(-c6scnc6C)ccc5[C@H](C)NC(=O)[C@@H]5C[C@@H](O)CN5C(=O)[C@@H](NC(C)=O)C(C)(C)C)CC4)cc3)ncn2)c1Cl [DGY-11-123]
IC50 (FGFR2 [2]; [5]): 59 nM

Structure (SMILES): COc1cc(OC)c(Cl)c(NC(=O)N(C)c2cc(Nc3ccc(N4CCN(CC(=O)NCCC(=O)N[C@H](C(=O)N5C[C@H](O)C[C@H]5C(=O)N[C@@H](C)c5ccc(-c6scnc6C)cc5)C(C)(C)C)CC4)cc3)ncn2)c1Cl [NJH-05-043]
IC50 (FGFR2 [2]; [5]): 30 nM

Structure (SMILES): COc1cc(OC)c(Cl)c(NC(=O)N(C)c2cc(Nc3ccc(N4CCN(CCCCCC(=O)N[C@H](C(=O)N5C[C@H](O)C[C@H]5C(=O)N[C@@H](C)c5ccc(-c6scnc6C)cc5)C(C)(C)C)CC4)cc3)ncn2)c1Cl [NJH-05-123]
IC50 (FGFR2 [2]; [5]): 16 nM

Structure (SMILES): COc1cc(OC)c(Cl)c(NC(=O)N(C)c2cc(Nc3ccc(N4CCN(CCC(=O)N[C@H](C(=O)N5C[C@H](O)C[C@H]5C(=O)N[C@@H](C)c5ccc(-c6scnc6C)cc5)C(C)(C)C)CC4)cc3)ncn2)c1Cl [NJH-05–166]
IC50 (FGFR2 [2]; [5]): 30 nM

Now from value to compound:

Rescue of DGY-09-192 induced FGFR2 degradation by pretreatment (FGFR2 [1]; 2h pretreatment then DGY-09-192 for 4h): rescued FGFR2 degradation
Structure (SMILES): CCN1CCN(c2ccc(Nc3cc(N(C)C(=O)Nc4c(Cl)c(OC)cc(OC)c4Cl)ncn3)cc2)CC1 [BGJ398, reference compound]

IC50 (FGFR2 [2]; [5]): 33 nM
Structure (SMILES): COc1cc(OC)c(Cl)c(NC(=O)N(C)c2cc(Nc3ccc(N4CCN(C(=O)NCCOCCC(=O)NC(C(=O)N5CC(O)CC5C(=O)NC(C)c5ccc(-c6scnc6C)cc5)C(C)(C)C)CC4)cc3)ncn2)c1Cl (stereo not drawn) [NJH-05-044]

IC50 (FGFR2 [2]; [5]): 10 nM
Structure (SMILES): COc1cc(OC)c(Cl)c(NC(=O)N(C)c2cc(Nc3ccc(N4CCN(CCCC(=O)N[C@H](C(=O)N5C[C@H](O)C[C@H]5C(=O)N[C@@H](C)c5ccc(-c6scnc6C)cc5)C(C)(C)C)CC4)cc3)ncn2)c1Cl [NJH-05–132]
